From ChEMBL document CHEMBL1221166, “Molecular basis of inverse agonism in a G protein-coupled receptor” (Nat Chem Biol, 2005)
Active and inactive are the calls of the source. The rule behind the calls is not given here.

Molecular target: T1, Alpha-2A adrenergic receptor (Homo sapiens) (UniProt P08913)
T1 sequence (whole entry): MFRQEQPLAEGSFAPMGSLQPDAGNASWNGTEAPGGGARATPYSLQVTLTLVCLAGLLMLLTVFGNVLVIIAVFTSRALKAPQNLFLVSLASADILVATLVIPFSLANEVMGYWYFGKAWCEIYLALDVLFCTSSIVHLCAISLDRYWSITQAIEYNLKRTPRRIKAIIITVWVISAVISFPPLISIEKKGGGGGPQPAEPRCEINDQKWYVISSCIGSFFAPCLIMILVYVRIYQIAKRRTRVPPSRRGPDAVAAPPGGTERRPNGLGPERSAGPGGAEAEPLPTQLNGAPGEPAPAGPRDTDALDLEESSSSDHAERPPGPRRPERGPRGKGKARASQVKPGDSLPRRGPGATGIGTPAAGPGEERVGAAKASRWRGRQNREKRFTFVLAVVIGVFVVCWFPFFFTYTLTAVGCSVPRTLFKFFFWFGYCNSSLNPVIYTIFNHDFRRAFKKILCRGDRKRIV
Assay: Partial agonist activity at adrenergic alpha2A receptor expressed in HEK293 cells coexpressing yellow fluorescent and cyan fluorescent protein assessed as effect on kinetics of receptor conformational change by FRET assay
Type: functional, cell-based
In short: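 HEK293 cells expressing α2AAR tagged with CFP/YFP were superfused rapidly with ligand at room temperature. The time course of the corrected FYFP/FCFP ratio was fitted with a monoexponential equation to give kobs. kobs was then plotted against the percentage FRET change.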

Activity	Compound
Active	Cc1cc(C(C)(C)C)c(O)c(C)c1CC1=NCCN1
Active	Clc1cccc(Cl)c1NC1=NCCN1
Active	NCCc1ccc(O)c(O)c1
Active	COc1nc(C)nc(Cl)c1NC1=NCCN1

Molecular target: T1, Alpha-2A adrenergic receptor (Homo sapiens)
Assay: Inverse agonist activity at adrenergic alpha2A receptor expressed in HEK293 cells coexpressing yellow fluorescent and cyan fluorescent protein assessed as increase in resonance signal at 100 uM by FRET assay
Type: functional, cell-based
In short: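 Single HEK293 cells expressing α2AAR tagged with CFP/YFP were grown on coverslips and kept at room temperature. They were continuously superfused with HEPES buffer at pH 7.4 (137 mM NaCl, 0.1% BSA), and ligand was applied by solenoid-valve rapid superfusion. YFP and CFP emissions were recorded by dual-emission photometry on a 100× oil objective. FRET was taken as the spillover-corrected ratio FYFP/FCFP, with photobleaching drift subtracted where needed.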

Activity	Compound
Active	COC1(C2=NCCN2)COc2ccccc2O1 (stereo unspecified)
Active	CN1CC[C@]2(CCN3CCc4c(oc5ccccc45)[C@@H]3C2)N(C)C1=O
